Calls of active or inactive are those of the source.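 Rule for the calls, unless noted: active = potentiation averaged over duplicate wells exceeding buffer-only control mean by more than 3 SD; inactive = the rest.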
What was measured:
[1] = thallium flux activation in parental CHO cells, counter-screen for KCNQ1 potentiator project (AID 493006;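 active = duplicate-averaged activation above buffer control mean plus 5 SD of those controls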); settings: parental CHO-K1 cells, FluxOR thallium flux, at 10 µM; active compounds read high
Outline: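 Assay system: parental CHO-K1 cells lacking KCNQ1, loaded with FluxOR thallium dye; timing: dye 90 min RT, compound 20 min RT; signal: kinetic thallium-flux fluorescence; repeats: duplicate wells per compound, percent values averaged; benchmarks: buffer and R-L3 controls; reagent: Potassium/thallium depolarization pulse; read-out: fluorescence change ratio scaled 0% buffer, 100% R-L3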

[2] = target: Potassium voltage-gated channel subfamily KQT member 1 (Homo sapiens) (UniProt P51787); experiment: KCNQ1 potassium channel potentiators, confirmation, FluxOR thallium flux, CHO cells, duplicates (AID 493007); settings: KCNQ1 cell line, FluxOR thallium flux fluorescence, at 10 µM; active compounds read high, % of reference activator effect, buffer zero;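 for outcome: cells depolarized by a potassium plus thallium sulfate stimulus after compound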
Sequence of Potassium voltage-gated channel subfamily KQT member 1 (Homo sapiens) (P51787 whole entry, looked up): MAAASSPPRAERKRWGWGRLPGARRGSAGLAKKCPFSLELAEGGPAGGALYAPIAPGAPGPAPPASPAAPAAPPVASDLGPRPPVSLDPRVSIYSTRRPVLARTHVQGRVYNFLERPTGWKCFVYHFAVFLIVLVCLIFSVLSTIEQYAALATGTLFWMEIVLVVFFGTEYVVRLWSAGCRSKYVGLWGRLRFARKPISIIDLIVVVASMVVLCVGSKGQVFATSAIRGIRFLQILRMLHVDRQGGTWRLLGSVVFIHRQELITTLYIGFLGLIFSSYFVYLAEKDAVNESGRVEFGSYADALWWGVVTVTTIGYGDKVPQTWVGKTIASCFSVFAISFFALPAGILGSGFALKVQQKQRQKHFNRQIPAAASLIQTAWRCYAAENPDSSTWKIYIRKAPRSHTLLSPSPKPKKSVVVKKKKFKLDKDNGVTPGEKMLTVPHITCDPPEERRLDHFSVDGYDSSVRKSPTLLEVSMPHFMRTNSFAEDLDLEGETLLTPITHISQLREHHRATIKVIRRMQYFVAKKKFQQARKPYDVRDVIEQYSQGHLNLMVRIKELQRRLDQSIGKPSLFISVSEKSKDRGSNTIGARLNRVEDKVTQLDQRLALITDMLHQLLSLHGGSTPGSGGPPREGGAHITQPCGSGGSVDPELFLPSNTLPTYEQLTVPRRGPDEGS
Outline: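 material = CHO cells stably expressing the KCNQ1 potassium channel | repeats = duplicate wells per compound | measure = percent activation between buffer and R-L3 responses | signal = FluxOR thallium-flux fluorescence, kinetic read | schedule = FluxOR dye loading 90 min, compound exposure 20 min, room temperature | control set = buffer and R-L3 controls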

[3] = target: Potassium voltage-gated channel subfamily KQT member 2 (Rattus norvegicus) (UniProt O88943); experiment: rat KCNQ2 channel potentiation, selectivity assay for KCNQ1 potentiator project, KCNQ2-CHO-K1 cells (AID 493009;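 active = mean duplicate potentiation above the buffer control mean plus 5 SD of buffer wells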;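 note: assay conditions were tuned for KCNQ1 rather than KCNQ2 modulators; signal is max minus min fluorescence divided by baseline after thallium stimulus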); settings: FluxOR thallium flux fluorescence, at 10 µM; active compounds read high, scaled: buffer 0, activator control 100
Sequence of Potassium voltage-gated channel subfamily KQT member 2 (Rattus norvegicus) (O88943 whole entry, looked up): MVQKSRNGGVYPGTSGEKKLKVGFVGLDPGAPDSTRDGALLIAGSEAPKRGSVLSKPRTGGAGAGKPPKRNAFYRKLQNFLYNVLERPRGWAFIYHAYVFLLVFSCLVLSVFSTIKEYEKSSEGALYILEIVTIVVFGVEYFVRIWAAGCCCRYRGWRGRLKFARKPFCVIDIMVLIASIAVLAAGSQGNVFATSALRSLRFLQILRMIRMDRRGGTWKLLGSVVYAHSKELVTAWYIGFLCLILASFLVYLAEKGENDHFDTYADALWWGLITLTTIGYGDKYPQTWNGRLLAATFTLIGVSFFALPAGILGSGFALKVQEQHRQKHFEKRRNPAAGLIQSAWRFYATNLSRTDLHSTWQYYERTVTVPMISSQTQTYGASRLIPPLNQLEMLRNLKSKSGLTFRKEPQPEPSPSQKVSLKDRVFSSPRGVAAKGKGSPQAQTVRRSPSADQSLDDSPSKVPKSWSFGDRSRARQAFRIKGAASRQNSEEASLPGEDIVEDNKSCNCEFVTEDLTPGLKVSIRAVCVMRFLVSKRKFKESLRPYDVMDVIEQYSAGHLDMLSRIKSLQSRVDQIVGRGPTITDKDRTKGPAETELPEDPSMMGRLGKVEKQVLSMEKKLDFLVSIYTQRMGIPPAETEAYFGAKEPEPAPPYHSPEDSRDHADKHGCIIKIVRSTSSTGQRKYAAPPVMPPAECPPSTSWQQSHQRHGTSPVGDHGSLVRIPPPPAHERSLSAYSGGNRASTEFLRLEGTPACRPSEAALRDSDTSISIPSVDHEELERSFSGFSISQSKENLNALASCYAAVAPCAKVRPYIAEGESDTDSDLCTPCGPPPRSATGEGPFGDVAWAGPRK

[4] = target: Potassium voltage-gated channel subfamily KQT member 1 (Homo sapiens) (UniProt P51787); experiment: KCNQ1 channel current potentiators, confirmation, orthogonal assay for KCNQ1 potentiator project, IonWorks patch clamp, KCNQ1-CHO cells (AID 493184;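 active = current rise at least 3 SD above the untreated control mean in each of two repeat wells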); settings: automated patch clamp current, at 10 µM; active compounds read high
Outline: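 Assay system – CHO cells carrying KCNQ1 · Medium – pH 7.4 external bath · Probe or stimulus – depolarizing pulse to +40 mV from -90 mV · Compound dosing – one dose, 10 µM final · Measured by – automated perforated-patch electrophysiology · Measure – % potentiation of steady-state current relative to pre-compound · Repeats – two replicates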

[5] = target: Potassium voltage-gated channel subfamily E member 1 (Homo sapiens) + Potassium voltage-gated channel subfamily KQT member 1 (Homo sapiens) (UniProt P15382+P51787); experiment: KCNQ1/KCNE1 complex potentiators, confirmation, selectivity assay for KCNQ1 potentiator project, thallium flux, CHO-K1 KCNQ1/E1 cells (AID 493186;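 active = mean duplicate activation above the buffer control mean plus 5 SD of those controls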); settings: FluxOR thallium flux, at 10 µM; active compounds read high
Sequence of Potassium voltage-gated channel subfamily E member 1 (Homo sapiens) + Potassium voltage-gated channel subfamily KQT member 1 (Homo sapiens) (P51787 whole entry, looked up): as the sequence (P51787 whole entry, looked up) above
Outline: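 Assay system: CHO-K1 cells with KCNQ1/E1 | Dosing: Single compound concentration per well | Incubation: Dye 90 min, compound 20 min, room temperature | Measured by: FluxOR Tl+ flux fluorescence, kinetic read | Controls: Buffer low control, R-L3 high control | Replicates: Duplicate wells per compound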

Compound | outcome [1] | outcome [2] | outcome [3] | outcome [4] | outcome [5] | potentiation [2] | potentiation [3] | activation [5]
Fc1ccc(/C=N/n2c(C3CCCCC3)n[nH]c2=S)cc1 | inactive | inactive | inactive | inactive | inactive |  |  | 
CCOC(=O)c1[nH]c2cc(OC)c(OC)cc2c1NC(=O)CN(C)C1CCCCC1 | inactive |  | inactive | inactive | inactive | 18% (active) |  | 
Cc1c(C(=O)Nc2ccc(F)cc2)oc2ccc(S(=O)(=O)N3CC(C)CC(C)C3)cc12 (stereo not given) | inactive | inactive | inactive | inactive | inactive |  |  | 
CC1CN(c2nc3ccccc3nc2C(C#N)C(=O)NCc2ccc3c(c2)OCO3)CC(C)O1 (stereo not given) | inactive |  | inactive | inactive | inactive | 26% (active) |  | 
CCCc1cc(=O)[nH]c(SCC(=O)Nc2ccc(Br)cc2Br)n1 | inactive | inactive | inactive | inactive | inactive |  |  | 
Cc1ccc(C)c(NC(=S)c2nc3ccccc3s2)c1 | inactive |  |  | inactive | inactive | 104% (active) | 143% (active) | 
O=c1c2ccccc2oc2cc(NCCCN3CCOCC3)ccc12 | inactive |  | inactive | inactive | inactive | 29.5% (active) |  | 
O=C(NC1=NCCS1)c1ccc(N2CCCC2=O)cc1 | inactive |  | inactive | inactive | inactive | 28.5% (active) |  | 
CC(Oc1ccc2ccccc2c1)C(=O)NNC(=S)NC(=O)c1ccco1 (stereo not given) | inactive |  |  | inactive |  | 93% (active) | 214% (active) | 15.3% (active)
O=C(NCC1CCCO1)c1cccc(Oc2ccccc2)c1 (stereo not given) | inactive | inactive | inactive | inactive | inactive |  |  | 
COc1ccc(-c2csc(N(CCCN(C)C)C(=O)c3ccccc3C)n2)cc1 | inactive | inactive | inactive | inactive | inactive |  |  | 
S=C(Nc1ccc(Cl)cc1)c1nc2ccccc2s1 | inactive |  | inactive | inactive |  | 47.5% (active) |  | 23.8% (active)
Oc1ccc(Br)cc1C=Nc1ccc(Cl)cc1 | inactive | inactive | inactive | inactive | inactive |  |  | 
Cc1cc(-c2cccs2)c(C#N)c(=S)[nH]1 | inactive | inactive | inactive | inactive | inactive |  |  | 
Cc1cc(C)cc(-n2c(C)cc(/C=C3\C(=N)N4N=C(CC(C)C)SC4=NC3=O)c2C)c1 | inactive |  | inactive | inactive | inactive | 21.5% (active) |  | 
Cc1ccc(C(=O)NC(=S)N(C)C2CCCCC2)cc1Br | inactive |  |  | inactive |  | 61% (active) | 159% (active) | 40.1% (active)

Compound | outcome [1] | outcome [2] | outcome [3] | outcome [4] | outcome [5] | potentiation [2] | potentiation [3] | activation [5]
S=C(NN=C1CCCCCC1)Nc1ccc(Cl)cc1 | inactive | inactive | inactive | inactive | inactive |  |  | 
COC(=O)c1sccc1NC(=O)CSc1ccccc1NS(=O)(=O)c1cc(Cl)ccc1Cl | inactive | inactive | inactive | inactive | inactive |  |  | 
Cc1ccc(S(=O)(=O)Nc2cccc3ncccc23)s1 | inactive |  |  | inactive | inactive | 19.5% (active) | 168% (active) | 
O=C(NCC(c1cccs1)N1CCOCC1)C1CCN(S(=O)(=O)c2cccc(C(F)(F)F)c2)CC1 (stereo not given) | inactive | inactive | inactive | inactive | inactive |  |  | 
COc1cc(OC)cc(C(=O)N2CC(=O)Nc3ccccc32)c1 | inactive | inactive | inactive | inactive | inactive |  |  | 
CCN1CCN(C(c2ccccn2)c2c(NC(=O)c3ccccc3)sc(C)c2C)CC1 (stereo not given) | inactive | inactive | inactive | inactive | inactive |  |  | 
O=C(NCCCN1CCCC1)c1ccc2c(c1)N(Cc1ccccc1)CCS2 | inactive | inactive | inactive | inactive | inactive |  |  | 
CCCOc1ccccc1NS(=O)(=O)c1ccc2[nH]c(=O)[nH]c2c1 | inactive | inactive | inactive | inactive | inactive |  |  | 
COc1cc(/C=C2\C(=O)N(CCC#N)N=C2C)c(Br)cc1OC(C)C | inactive | inactive | inactive | inactive | inactive |  |  | 
O=C(NNc1ncc(C(F)(F)F)cc1Cl)c1ccc(Cl)c(Cl)c1 | inactive | inactive |  | inactive | inactive |  | 198% (active) | 
Cc1ccccc1CS(=O)(=O)c1nnc([C@H](Cc2ccccc2)NC(=O)OC(C)(C)C)o1 | inactive |  | inactive | inactive | inactive | 22.5% (active) |  | 
Cc1ccc(C(=O)NC(=S)NNC(=O)COc2ccc([N+](=O)[O-])cc2)cc1 | inactive |  | inactive | inactive | inactive | 19.5% (active) |  | 
S=C(Nc1ccccc1)Nc1nc2ccccc2n1CCOc1ccc(Cl)cc1 | inactive | inactive | inactive | inactive | inactive |  |  | 
O=C(CSc1nnc(-c2ccccn2)n1-c1ccc(Cl)cc1)Nc1ccc2c(c1)OCO2 | inactive | inactive | inactive | inactive | inactive |  |  | 
Cc1[nH]c(=S)c(C#N)c(C)c1Cc1ccc(Cl)cc1Cl | inactive | inactive | inactive | inactive | inactive |  |  | 
